We go through eleven compounds from ChEMBL document CHEMBL1159012, “Anti-aids agents, 6. Salaspermic acid, an anti-HIV principle from Tripterygium wilfordii, and the structure-activity correlation with its related compounds” (J Nat Prod, 1992).

Test [1] relates to Human immunodeficiency virus 1. Nature of the test: Antiviral activity against HIV 3B infected human H9 cells assessed as inhibition of p24 antigen release. The note with it: Human immunodeficiency virus 1, 3B, read-out: ED50 (the source's name). Format: functional. The essentials:
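H9 lymphocytes (3.5×10^6 cells/ml) exposed to HIV-1 HTLV-IIIB at 0.01-0.1 TCID50/cell for 1 h at 37°, then washed and resuspended at 4×10^5 cells/ml. Mixed with an equal volume of compound diluted in medium and cultured 3 days at 37°. Virus released into the medium measured by p24 antigen capture. EC50 read graphically from a plot of % inhibition versus concentration.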

In the next test the test system is H9. Nature of the test: Cytotoxicity against human H9 cells. Format: cell-based. The essentials:
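Uninfected H9 lymphocytes were handled in parallel with the infected cultures: 1 h mock exposure at 37°, washing, resuspension at 4×10^5 cells/ml, and 3 days at 37° with an equal volume of compound diluted in medium. Cell density was counted with a Coulter counter. IC50 was read graphically from a plot of % inhibition versus concentration.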

Test [2] has as its target T1, Human immunodeficiency virus type 1 reverse transcriptase (Human immunodeficiency virus 1, UniProt Q72547). In words: Inhibition of HIV1 recombinant reverse transcriptase expressed in Escherichia coli using poly(dC)-oligo(dG) template.
Test [3] in a line: Inhibition of HIV2 reverse transcriptase using poly(rC)-oligo(dG) template. The arrangement: species or system Human immunodeficiency virus 2. The method in brief: (§1)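 Reverse transcriptase purified from E. coli expressing it: HIV-1 from JM109 carrying pKRT2, HIV-2 from a strain bearing pASRT2. HIV-2 enzyme was run with poly(rC)·oligo(dG). EC50 values were reported.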
In test [4] the target is Human immunodeficiency virus type 1 reverse transcriptase (Human immunodeficiency virus 1) (UniProt Q72547). Nature of the test: Inhibition of HIV1 recombinant reverse transcriptase expressed in Escherichia coli using poly(rG)-oligo(dC) template at 100 ug/ml.
The target is the same in test [5]. In words: Inhibition of RNAse activity of HIV1 recombinant reverse transcriptase using poly(dT).[3H]poly(rA) template at 100 ug/ml. The essentials:
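The RNase H activity of purified HIV-1 reverse transcriptase, expressed in E. coli JM109/pKRT2, was assayed with poly(dT)·[3H]poly(rA) as substrate. Compound was tested at 100 µg/ml.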

For test [6] the target is unchanged. In words: Inhibition of HIV1 recombinant reverse transcriptase expressed in Escherichia coli using poly(rU)-oligo(dA) template at 100 ug/ml.
Test [7] addresses T1, Human immunodeficiency virus type 1 reverse transcriptase. In words: Inhibition of HIV1 recombinant reverse transcriptase expressed in Escherichia coli using poly(rU)-oligo(dA) template.
In test [8] the target is Human immunodeficiency virus type 1 reverse transcriptase (Human immunodeficiency virus 1) (UniProt Q72547). Nature of the test: Inhibition of DNA polymerase activity of HIV1 recombinant reverse transcriptase. The method in brief: as §1
Test [9] concerns the target T1, Human immunodeficiency virus type 1 reverse transcriptase. In words: Inhibition of HIV1 recombinant reverse transcriptase expressed in Escherichia coli using poly(rC)-oligo(dG) template.
For test [10] the target is unchanged. In words: Inhibition of HIV1 recombinant reverse transcriptase expressed in Escherichia coli using poly(rG)-oligo(dC) template.
For test [11] the target is unchanged. Nature of the test: Inhibition of HIV1 recombinant reverse transcriptase expressed in Escherichia coli using poly(rA)-oligo(dT) template.

SMILES strings stand for the structures. ≈ marks a conversion by molar mass, not a printed value. Calls of active or inactive are those of the source. No cut-off for these calls is given here.

Usually IC50 stands for the concentration that gives 50% inhibition. High values mean lower potency, low ones higher potency. With `C[C@H]1C(=O)CC[C@@H]2[C@]1(C)CC[C@H]1[C@@]2(C)CC[C@@]2(C)[C@@H]3C[C@@](C)(C(=O)O)CC[C@]3(C)CC[C@]12C`, the EC50 in test [1] turned out to be 59 µM. In addition, in the test on H9, it took 44 µM to reach half-maximal inhibition (IC50).
For `C[C@@H]1[C@@]23CC[C@H]4[C@@](C)(CC[C@@]5(C)[C@@H]6C[C@](C)(C(=O)O)CC[C@]6(C)CC[C@]45C)[C@@H]2C[C@@H](O)[C@@]1(O)OC3`, in that order: 103 µM and 64 µM.
For `C[C@H]1C(=O)CC[C@@H]2[C@]1(C)CC[C@H]1[C@@]2(C)CC[C@@]2(C)[C@@H]3CC(C)(C)CC[C@]3(C)[C@H](O)C[C@]12C`, in that order: 2 µM and 8 µM.
The like results for `C[C@H]1C(=O)CC[C@H]2[C@]3(C)CC[C@@]4(C)[C@@H]5CC(C)(C)C(=O)C[C@]5(C)C(=O)C[C@]4(C)[C@H]3C[C@@H](O)[C@]12C` were, in that order, over 106 µM and 106 µM.
Turning to `C[C@H]1C(=O)CC[C@@H]2[C@]1(C)CC[C@H]1[C@@]2(C)CC[C@@]2(C)[C@@H]3C[C@](C)(CO)CC[C@]3(CO)CC[C@]12C`, the EC50 in test [1] was found to be 11 µM. Also, in the test on H9, the IC50 turned out to be 15 µM.
In the case of `C[C@H]1C(=O)CC[C@@H]2[C@]1(C)CC[C@H]1[C@@]2(C)CC[C@@]2(C)[C@@H]3CC(C)(C)CC[C@]3(C(=O)O)CC[C@]12C`, in [1], the EC50 was 15 µM. For the same compound, the half-maximal inhibitory concentration (IC50) in the test on H9 was 22 µM.
The like results for `C[C@H]1C(=O)CC[C@@H]2[C@]1(C)CC[C@H]1[C@@]2(C)CC[C@@]2(C)[C@@H]3CC(C)(C)CC[C@]3(OO)CC[C@]12C` were, in that order, 38 µM and 38 µM.
As for `C[C@H]1C(=O)CC[C@@H]2[C@]1(C)CC[C@H]1[C@@]2(C)CC[C@@]2(C)[C@@H]3C[C@@](C)(CO)CC[C@]3(CO)CC[C@]12C`, the EC50 in [1] was 13 µM. The compound also displayed an IC50 with H9 of 20 µM.
The like results for `C[C@H]1C(=O)CC[C@@H]2[C@]1(C)CC[C@H]1[C@@]2(C)CC[C@@]2(C)[C@@H]3CC(C)(C)CC[C@]3(CO)CC[C@]12C` [CANOPHYLLOL] were, in that order, 4 µM and 18 µM.
For `C[C@H]1C(=O)CC[C@@H]2[C@]1(C)CC[C@H]1[C@@]2(C)CC[C@@]2(C)[C@@H]3C[C@](C)(C(=O)O)CC[C@]3(C)CC[C@]12C` [MAYTENOIC ACID], in that order: 66 µM and 44 µM.
For orientation: inhibition means the percentage by which the read-out fell short of the control. Turning to `C[C@@H]1[C@@]23CC[C@H]4[C@@](C)(CC[C@@]5(C)[C@@H]6C[C@](C)(C(=O)O)CC[C@]6(C)CC[C@]45C)[C@@H]2CC[C@@]1(O)OC3` [SALASPERMIC ACID], the EC50 in test [2] is 159 µM; in test [1], 10 µM; in test [3], 100 µg/mL (≈ 212 µM); in test [7], over 212 µM; in test [9] it was 31.7 µM; in [10] it was over 212 µM. Moreover, the EC50 in [11] was 33.8 µM. For the same compound, the inhibition in test [4] worked out at 4%; in test [6] it was 37%. The outcome in test [5] was inactive. For the same compound, in test [8], the outcome was Active. This compound came in with a half-inhibitory concentration (IC50) with H9 of 53 µM.
